The test system of data set [1] is Rattus norvegicus. Briefly: Protective index, ratio of TD50 for po dosed albino Sprague-Dawley rat to ED50 for po dosed albino Sprague-Dawley rat. The format is functional. In outline: (§1)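 Protective index was calculated as TD50/ED50 for the same species and route: mouse ip (rotorod TD50, MES ED50) and rat po.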
In data set [2] the test system is Mus musculus. Kind of data set: Protective index, ratio of TD50 for ip dosed albino CF1 mouse to ED50 for ip dosed albino CF1 mouse. It is filed as functional. In outline: as §1
The test system of data set [3] is Rattus norvegicus. Kind of data set: Anticonvulsant activity against in ip dosed albino Sprague-Dawley rat hippocampal kindled seizure model assessed as after-discharge duration after 0.5 hrs. The format is functional, Hippocampus. The method in brief:
(§2)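 Rats were given compounds intraperitoneally in the rapid hippocampal kindling model under the NINDS ASP. Racine seizure score and after-discharge duration (sec) were recorded before and after dosing. Where determined, ED50 (mg/kg) is given with an interval.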

Data set [4] relates to Mus musculus. Kind of data set: Anticonvulsant activity against subcutaneous metrazole-induced seizures in albino CF1 mouse at 300 mg/kg, ip after 0.5 hrs. The format is functional, organism-based. Also on record: dose 300 mg/kg. In outline: (§3)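 Subcutaneous Metrazol seizure test under the NINDS ASP, using ip dosing to mice, typically at 300 mg/kg. Protection was assessed at 0.5 and 4 h.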

The test system of data set [5] is Mus musculus. Briefly: Anticonvulsant activity against subcutaneous metrazole-induced seizures in albino CF1 mouse at 300 mg/kg, ip after 4 hrs. The format is functional, organism-based. Also on record: dose 300 mg/kg. In outline: as §3
In data set [6] the test system is Rattus norvegicus. Briefly: Anticonvulsant activity against in ip dosed albino Sprague-Dawley rat hippocampal kindled seizure model assessed as decrease in seizures after 0.5 hrs. It is filed as functional. The settings on record: Hippocampus. The method in brief: as §2
The test system of data set [7] is Rattus norvegicus. Briefly: Anticonvulsant activity against subcutaneous metrazole-induced seizures in albino Sprague-Dawley rat at 300 mg/kg, ip after 0.5 hrs. The format is functional, organism-based. Also on record: dose 300 mg/kg.
Data set [8] relates to Mus musculus. Briefly: Anticonvulsant activity in ip dosed albino CF1 mouse seizure model assessed as protection against hind limb extension by MES test. It is filed as functional. The settings on record: albino CF1, Hindlimb. In outline: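 Maximal electroshock seizure test run by the NINDS ASP (Stables and Kupferberg procedures). Compounds were given intraperitoneally to mice, and the ED50 for seizure protection is reported in mg/kg.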

The test system of data set [9] is Rattus norvegicus. Kind of data set: Anticonvulsant activity against subcutaneous metrazole-induced seizures in albino Sprague-Dawley rat at 300 mg/kg, ip after 4 hrs. The format is functional, organism-based. Further details: dose 300 mg/kg.
Data set [10] can be described thus: Behavioral toxicity in po dosed albino Sprague-Dawley rat. It is filed as organism-based. To be noted: in vivo. The method in brief: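 Behavioral toxicity was recorded as observed effects in rats after oral administration, within the NINDS ASP screen.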
Data set [11] can be described thus: Neurological toxicity in ip dosed albino CF1 mouse assessed as neurological impairment by rotarod test. The format is organism-based. To be noted: in vivo. In outline: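 Neurological impairment was measured with the rotorod test in mice dosed intraperitoneally. The median dose (TD50, mg/kg) was determined only for compounds with significant MES activity.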

The subject of data set [12] is Rattus norvegicus. Briefly: Anticonvulsant activity in po dosed albino Sprague-Dawley rat seizure model assessed as protection against hind limb extension by MES test. The format is functional. The settings on record: Hindlimb. In outline:
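MES seizure protection was tested in Sprague Dawley rats dosed orally, through the NINDS ASP. The ED50 is expressed in mg/kg.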

Active and inactive are the calls of the source. No cut-off for these calls is given here. Where only a bound is given, the exact number is not on record here.

Consider `COCc1ccc(CNC(=O)[C@@H](COC)NC(C)=O)cc1`, for which the values for the PI in the data set on Rattus norvegicus [1] and in the data set on Mus musculus [2] were above 11 and 2.3, respectively. Further, the Time with Rattus norvegicus [3] is 12 s. Moreover, the result in the data set with Mus musculus [4], with Mus musculus [5], in the data set with Rattus norvegicus [7] and with Rattus norvegicus [9] was inactive. Further, the median effective dose (ED50) (usually the dose that gives a 50% effect, or the effect in half of the subjects) is 87 mg/kg with Rattus norvegicus [6] and 73 mg/kg in the data set on Mus musculus [8]. In addition, the TD50 – broadly, the 50% point of the dose-response relation for the toxic effect studied – in [10] was above 500 mg/kg.

Take `COCCCc1ccc(CNC(=O)[C@@H](COC)NC(C)=O)cc1`: the PI in the data set on Rattus norvegicus [1] was above 32; in the data set on Mus musculus [2], 3.1. In addition, the Time in the data set with Rattus norvegicus [3] was found to be 21 s. Moreover, the result in the data set on Mus musculus [4], with Mus musculus [5], in the data set on Rattus norvegicus [7] and with Rattus norvegicus [9] was inactive. Moreover, the TD50 in [11] was 62 mg/kg; in [10] it was above 500 mg/kg. Moreover, the ED50 with Mus musculus [8] turned out to be 20 mg/kg.

For the compound `CCCC(CCC)C(=O)[O-].[Na+]` [VALPROATE SODIUM], the result with Mus musculus [4], in the data set with Mus musculus [5], in the data set on Rattus norvegicus [7] and with Rattus norvegicus [9] was inactive. Also, the ED50 with Rattus norvegicus [6] was 210 mg/kg; with Mus musculus [8] it was 270 mg/kg.

In the case of `COC[C@@H](NC(C)=O)C(=O)NCc1ccc(Cl)cc1`, the ED50 was found to be 1 mg/kg in the data set on Rattus norvegicus [12] and 5 mg/kg in the data set with Mus musculus [8]. Besides, the PI is given as above 200 in the data set with Rattus norvegicus [1] and 5.6 in the data set with Mus musculus [2]. The Time in the data set on Rattus norvegicus [3] is 2 s. The result in the data set on Mus musculus [4], in the data set with Mus musculus [5], in the data set with Rattus norvegicus [7] and with Rattus norvegicus [9] was inactive. The TD50 is 28 mg/kg in data set [11] and above 200 mg/kg in data set [10].

On to `C=Cc1ccc(CNC(=O)[C@@H](COC)NC(C)=O)cc1`, for which the ED50 in the data set with Rattus norvegicus [12] was 7.6 mg/kg; with Mus musculus [8], 3.5 mg/kg. Besides, the values for the PI in the data set on Rattus norvegicus [1] and in the data set with Mus musculus [2] were above 20 and 4.6, respectively. In the data set on Rattus norvegicus [3], the Time is 0 s. Also, the result in the data set on Mus musculus [4], in the data set with Mus musculus [5], in the data set on Rattus norvegicus [7] and with Rattus norvegicus [9] was inactive. Besides, the TD50 in data set [11] worked out at 16 mg/kg.

Consider `COC[C@@H](NC(C)=O)C(=O)NCc1ccc(I)cc1`, for which the median effective dose (ED50) in the data set with Rattus norvegicus [12] came out at 12 mg/kg; in the data set on Rattus norvegicus [6] it was 12 mg/kg; in the data set on Mus musculus [8], 16 mg/kg. The PI with Rattus norvegicus [1] is recorded as above 43; with Mus musculus [2] it was 2.6. For the same compound, the Time with Rattus norvegicus [3] is recorded as 0 s. Moreover, the outcome with Mus musculus [4], in the data set on Mus musculus [5], with Rattus norvegicus [7] and in the data set on Rattus norvegicus [9] was inactive. The TD50 in data set [11] is 41 mg/kg; in [10] it was above 500 mg/kg.

In the case of `COC[C@@H](NC(C)=O)C(=O)NCc1ccc(N=[N+]=[N-])cc1`, the PI with Rattus norvegicus [1] is above 64. Moreover, the Time with Rattus norvegicus [3] was found to be 0 s. Also, the outcome in the data set on Mus musculus [4], in the data set on Mus musculus [5], in the data set on Rattus norvegicus [7] and in the data set on Rattus norvegicus [9] was inactive. For the same compound, the ED50 turned out to be 6 mg/kg in the data set with Rattus norvegicus [6] and 8.4 mg/kg in the data set with Mus musculus [8]. In [10], this compound gave a TD50 above 250 mg/kg.
